Columns and labels:
CDK8/Cyclin C = CDK8/Cyclin C (Homo sapiens, UniProt P49336); test: Inhibition of CDK8/Cyclin C (unknown origin) preincubated for 20 mins followed by ATP addition and measured after 120 mins in presence of [33P-gamma] ATP by hotspot kinase assay; format: protein-complex assay
Outline: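 Radiometric filter-binding assay: kinase and substrate in 20 mM Hepes pH 7.5, 10 mM MgCl2, 1 mM EGTA, 0.02% Brij35, 0.02 mg/mL BSA, 0.1 mM Na3VO4, 2 mM DTT, 1% DMSO. Compound (top 1/10/27 μM, 3-fold serial dilutions) preincubated 20 min at 25 °C. ATP plus [γ-33P]ATP added to 10 μM final, reacted 120 min at 25 °C. IC50 from curve fit, duplicate mean.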

[1] = Volume of distribution at steady state in ICR mouse at 2 mg/kg, iv measured up to 24 hrs by LC-MS/MS analysis; format: ADME, organism-based; conditions: in vivo, read-out: Vdss
Outline: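 Male ICR mice (25.1–28.8 g, n=9), fasted 12 h, given a single i.v. dose of 2.0 mg/kg at 0.4 mg/mL in DMSO/PEG200/saline (1:1:3). Blood sampled at 0, 0.083, 0.25, 0.5, 1, 2, 4, 8, 24 h. Plasma ACN-precipitated and quantified by LC-MS/MS. Parameters derived from composite mean plasma concentration-time data.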

CDK8/Cyclin C, sequence (P49336 whole entry): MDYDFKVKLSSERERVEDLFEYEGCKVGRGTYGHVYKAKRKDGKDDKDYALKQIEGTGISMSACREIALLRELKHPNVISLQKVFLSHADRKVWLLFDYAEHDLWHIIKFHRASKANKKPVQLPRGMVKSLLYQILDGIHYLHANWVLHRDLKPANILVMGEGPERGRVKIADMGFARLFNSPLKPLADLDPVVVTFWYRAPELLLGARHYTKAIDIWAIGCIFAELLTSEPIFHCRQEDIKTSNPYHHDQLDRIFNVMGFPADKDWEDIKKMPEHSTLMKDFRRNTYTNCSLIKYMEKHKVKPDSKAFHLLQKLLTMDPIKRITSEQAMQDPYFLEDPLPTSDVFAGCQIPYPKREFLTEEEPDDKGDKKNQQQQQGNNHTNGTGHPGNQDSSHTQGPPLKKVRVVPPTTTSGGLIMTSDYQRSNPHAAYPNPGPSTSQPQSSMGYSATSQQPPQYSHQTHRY
CDK8/Cyclin C, sequence (P24863 whole entry, further chain): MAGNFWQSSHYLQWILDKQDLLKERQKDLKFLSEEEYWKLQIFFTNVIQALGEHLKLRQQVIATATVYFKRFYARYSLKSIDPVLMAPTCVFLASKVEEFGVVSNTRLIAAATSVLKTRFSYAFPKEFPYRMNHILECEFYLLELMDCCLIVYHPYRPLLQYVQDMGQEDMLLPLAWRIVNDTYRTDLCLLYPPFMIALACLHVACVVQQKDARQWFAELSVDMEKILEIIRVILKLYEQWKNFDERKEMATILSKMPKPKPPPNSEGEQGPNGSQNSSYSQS

COc1cc(F)ccc1-c1nc(Nc2ccc3c(N4CCOCC4)c(C(C)=O)c(=O)oc3c2)ncc1F
IC50 (CDK8/Cyclin C): 6.5 µM
Vd [1]: 0.67 L/kg

Source: ChEMBL document CHEMBL4765336, “Discovery of coumarin derivatives as potent and selective cyclin-dependent kinase 9 (CDK9) inhibitors with high antitumour activity” (Eur J Med Chem, 2020)
